Bioassay records: PubChem, several laboratories
Platelet DG rel: platelet dense granule release activity | human platelet-rich plasma, SFLLRN dense granule ATP release, luminescence | inhibition, %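 (compounds screened at 7.5 µM in platelet-rich plasma)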 | 300,000 tested, 0.22% active | AID 1663;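 active = mean replicate score, as percent of positive control, at or above 50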
SENP6 inh: SENP6 protease inhibition; Q9GZR1; Recombinant SENP6 catalytic domain, aminoluciferin luminescence; inhibition, % at 10 µM; 330,000 tested, 1.8% active; AID 2599;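 active = inhibition above about 50% at the single tested dose, limit read from the data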;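 also: plate controls were DMSO wells with enzyme for no effect and DMSO wells lacking enzyme for full effect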
SENP7 inh: blocks the human protease SENP7; recombinant SENP7, Z-RLRGG-aminoluciferin luminescence, 40 min; 330,000 tested, 1.5% active; AID 434973; inhibition, % at 5 µM;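 active = inhibition above about 50% at the single test dose, limit read from the data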;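 also: plate controls were DMSO with enzyme for no effect and no enzyme buffer wells for full effect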
SENP1 inh: SENP1 (human) catalytic domain inhibition. Q9P0U3. recombinant SENP1 catalytic domain, CyPet-SUMO1-YPet FRET cleavage. inhibition, % at 10 µM. 360,000 tested, 0.21% active;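 active = inhibition at least 30% at 10 µM, raw YFP signal under a set limit, fluorescence ratio 0.5 to 1.5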;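 also: 0% = enzyme with DMSO and 100% = no enzyme wells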
Target sequence (Q9P0U3 419-644 limits assumed): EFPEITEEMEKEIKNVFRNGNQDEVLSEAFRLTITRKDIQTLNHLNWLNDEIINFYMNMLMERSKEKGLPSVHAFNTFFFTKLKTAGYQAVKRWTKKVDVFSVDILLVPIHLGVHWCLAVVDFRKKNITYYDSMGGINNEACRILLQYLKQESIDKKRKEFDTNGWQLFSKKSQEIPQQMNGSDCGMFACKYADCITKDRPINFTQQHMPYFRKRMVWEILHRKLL
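Material: hSENP1 catalytic domain, recombinant; medium: Tris pH 8 with BME, BSA, NP40 and catalase; compound: single concentration of 10 µM compound, 0.5% DMSO final; technique: FRET read of cyan and yellow fluorescence; timing: 50 min enzyme reaction, room temperature, light-protected; reagent: SFCypet-SUMO1-SFYpet substrate at 25 nM; control set: no-enzyme low, enzyme-DMSO high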
SENP8 block-1: SENP8 (human) protease inhibition. Q96LD8. recombinant SENP8, Nedd8 substrate fluorescence. inhibition, % at 20 µM. 360,000 tested, 0.64% active; in the data active = inhibition mostly above about 40%, no sharp cut-off; inactive = mostly below about 27%
Target sequence (Q96LD8 whole entry, looked up): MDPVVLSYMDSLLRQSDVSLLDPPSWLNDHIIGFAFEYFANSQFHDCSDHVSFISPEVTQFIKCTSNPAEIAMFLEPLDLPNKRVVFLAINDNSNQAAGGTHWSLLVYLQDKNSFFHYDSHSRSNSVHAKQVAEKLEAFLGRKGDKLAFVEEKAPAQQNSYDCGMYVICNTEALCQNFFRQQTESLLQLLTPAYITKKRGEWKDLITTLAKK
SENP8 block-2: SENP8 protease inhibition; inhibition, % at 10 µM; purified SENP8, Z-RLRGG-aminoluciferin cleavage, luminescence; Q96LD8; AID 2540; 330,000 tested, 1.2% active; in the data active = inhibition above about 50%
SENP1 conf: SENP1 (human) inhibition, single concentration confirmation | recombinant SENP1, CyPet-SUMO1-YPet FRET cleavage | 520 tested, 34% active | shares compounds with SENP1 inh | inhibition, % at 10 µM; in the data active = inhibition mostly above about 35%, no sharp cut-off; inactive = mostly below about 32%;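 also: 0% = enzyme with DMSO and 100% = no enzyme control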
SENP1 kin conf: confirmation of human SENP1 SUMO protease inhibitors, kinetic; shares compounds with SENP1 inh; inhibition, % at 10 µM; 520 tested, 26% active; recombinant SENP1, CyPet-SUMO1-YPet FRET kinetic cleavage; in the data active = inhibition mostly above about 32%, no sharp cut-off; inactive = mostly below about 29%;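 also: 0% = DMSO with enzyme and 100% = no enzyme substrate only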
Numbers without * were called inactive; i = inactive; nt = no result shown. Compounds with a hit are over-represented: about 2.6% of the library has one in this group of screens.

SMILES	Platelet DG rel	SENP6 inh	SENP7 inh	SENP1 inh	SENP8 block-1	SENP8 block-2	SENP1 conf	SENP1 kin conf
CCCCC(=O)OCC(=O)C1(O)Cc2c(O)c3c(c(O)c2C(OC2CC(NC(=O)C(F)(F)F)C(O)C(C)O2)C1)C(=O)c1c(OC)cccc1C3=O (stereo not given)	nt	nt	nt	95.1*	45.3*	nt	27.4	12.5
Cc1nc2sccn2c(=O)c1S(=O)(=O)N1CCN(c2ccccc2F)CC1	nt	nt	nt	-0.2	4.8	nt	nt	nt
COc1cccc(N=Cc2ccc(O)cc2O)c1	-3.3	-11.7	-3.4	35.7*	13.7	-1.9	17.1	11.2
O=C(CN1CCSC1=NCc1ccccc1)c1ccc(Cl)c(Cl)c1	20.5	-21.2	-6.5	39.7*	18.0	-13.8	-13.0	-5.2
O=C(CC(Nc1ccc(Cl)cc1Cl)C(=O)O)c1ccccc1 (stereo not given)	-16.3	-14.2	-5.1	3.3	26.4	-2.3	nt	nt
C=CCOc1c(Br)cc(/C=C2\SC(=Nc3ccccc3)NC2=O)cc1OC	-2.9	13.5	1.0	42.0*	-23.1	6.1	25.1	19.9
CCOC(=O)C1=C(COC(=O)c2ccc3ccccc3c2O)NC(=O)NC1C (stereo not given)	nt	18.9	-3.7	38.1*	i	-2.4	1.8	-1.0
COCc1nnc(NC(=O)c2ccc(OC)cc2OC)s1	-4.7	-23.4	10.9	48.1*	23.2	-7.5	-9.9	0.5
CCOC(=O)c1sc2cc([N+](=O)[O-])cc(SCC(=O)OC)c2c1N	-9.8	-9.5	11.5	65.5*	23.3	5.3	24.8	2.2
CCOC(=O)C1=CCN(S(=O)(=O)c2cccc(Cl)c2)C1c1ccc(F)cc1 (stereo not given)	nt	nt	nt	1.6	13.6	nt	nt	nt
CCn1c(C)nc2cc(C(=O)N/N=C/c3ccc(N4CCOCC4)cc3)ccc21	11.5	13.4	2.7	35.1*	-368.4	-1.5	28.0	26.3
CC(C)Cn1c(-c2cc(Br)ccc2F)nc2c1c(=O)[nH]c(=O)n2CC(C)C	-13.7	-33.3	-5.6	0.1	-73.0	-3.5	nt	nt
Cc1cc(C)nc(NS(=O)(=O)c2ccc(NC(=O)c3ccc4c(c3)OCCO4)cc2)n1	4.7	-2.3	-8.5	2.8	14.9	-6.0	nt	nt
O=C(O)CCCC(=O)Nc1cccc2cccnc12	-12.6	-3.2	8.3	34.2*	2.4	2.8	2.0	-4.3
CCCOC(=O)Nc1nc2ccccc2o1	-4.4	-16.3	-4.8	30.4*	10.4	-15.6	1.9	2.7
Cc1cc(C)n2[nH]c(=O)c(N=Nc3ccccc3)c2n1	5.2	-26.4	-7.1	1.5	29.2	-10.1	nt	nt
COC(=O)C1(C(=O)OC)Cc2ccccc2N(S(=O)(=O)c2ccc(C)cc2)C1CC(C)=O (stereo not given)	nt	nt	nt	-1.4	24.5	nt	nt	nt
CN(C)CCNc1cccc2sc3ccc(O)cc3c(=O)c12	nt	nt	nt	48.6*	36.2	nt	57.3*	26.3
COc1cc(Cn2c3ccc(NC(=O)CC(C)C(F)(F)F)cc3c(=O)n2C)ccc1F (stereo not given)	nt	nt	nt	31.0*	i	nt	9.4	9.7
Cc1cc(C)nc(N/N=C/c2sccc2C)n1	8.6	-14.5	4.6	0.0	2.0	4.6	nt	nt
CC(C(=O)c1c[nH]c(C(N)=O)c1)c1ncc(C(F)(F)F)cc1Cl (stereo not given)	1.7	-16.1	-3.6	0.1	-0.5	-0.3	nt	nt
COc1cc(SC#N)ccc1N=Cc1c(C)[nH]n(-c2ccc(C)cc2C)c1=O	12.2	7.4	5.9	66.7*	29.0	5.9	38.4*	34.3*
O=S(=O)(Nc1nnc(C2CC2)s1)c1ccccc1	0.3	-18.9	-5.7	-1.2	6.5	-3.1	nt	nt
O=C1C=C(c2cccc(Cl)c2O)C[C@@H](c2ccc(Cl)cc2)C1	nt	13.0	2.0	57.8*	14.1	0.8	98.6*	75.9*
CN1CCN(C(=O)c2cc3c(c(-c4cccc(-c5cccnc5)c4)n2)[C@@H](CCO)N(C(=O)CC2CC2)C3)CC1	nt	nt	nt	-0.6	19.3	nt	nt	nt
SMILES	Platelet DG rel	SENP6 inh	SENP7 inh	SENP1 inh	SENP8 block-1	SENP8 block-2	SENP1 conf	SENP1 kin conf
CC(=O)N1CCC(C(=O)N2c3ccccc3N=C(c3ccc4c(c3)OCO4)C2C(=O)NCc2ccccc2)CC1 (stereo not given)	nt	nt	nt	-1.9	-189.3	nt	nt	nt
COc1ccc(OC)c(-n2nnnc2SCC(=O)Nc2ccc3c(c2)OCCO3)c1	-4.2	-5.9	7.7	2.3	17.3	6.6	nt	nt
O=C(c1cc(-c2ccc(Br)cc2)on1)N1CCCCCC1	0.8	-2.1	15.7	0.6	13.1	-13.4	nt	nt
O=C(Nc1ccc(F)cc1F)c1ccc(-n2cccn2)nc1	-4.9	-42.2	-3.5	1.7	27.4	-7.8	nt	nt
CC(c1ccc(O)cc1)(c1ccc(O)cc1)c1ccc(CCBr)cc1	-1.3	-8.8	-8.7	-0.4	10.7	-15.4	nt	nt
CC(=O)Oc1ccc(Cl)cc1/C=C/c1ccc2ccccc2n1	2.1	26.1	43.1	33.8*	-222.8	18.0	37.9*	15.9
CCOC(=O)C(=CN=C(N)Nc1nc2ccccc2o1)C(=O)OCC	2.5	-6.7	6.5	-0.8	-219.4	-0.9	nt	nt
CC(C)[C@H](NC(=O)[C@@H]1CSC2c3ccccc3C(=O)N21)C(=O)NC1CCCCC1 (stereo not given in full)	-1.2	8.8	2.4	3.1	5.7	2.2	nt	nt
COc1ccc(N2C(=O)C3C(C2=O)C(C(=O)c2ccc(Cl)cc2)N2CCCC32)cc1 (stereo not given)	-0.4	-7.1	-1.3	71.4*	4.3	9.7	76.8*	49.7*
Cc1ccc(OCCn2ncc3ccccc3c2=O)c(C)c1	10.3	-13.9	-3.5	0.3	13.8	-5.9	nt	nt
COc1ccc2c(c1)c1nc3ccccc3nc1n2CCn1c(=O)oc2ccccc21	3.1	-7.7	0.3	53.8*	22.4	-1.9	130.6*	83.0*
CC(=O)c1ccc(Sc2ccccc2N)c([N+](=O)[O-])c1	-1.8	-31.7	2.8	37.0*	-142.2	-5.9	14.8	6.9
COc1ccc(C(=O)/C=C/Nc2c(C)n(C)n(-c3ccccc3)c2=O)cc1OC	-1.4	7.7	4.0	31.2*	-52.8	4.8	-1.1	3.8
CCOC(=O)/C=C/c1cccc(C)c1O	nt	nt	nt	32.3*	-112.8	nt	17.2	36.5*
COc1cc(-c2noc(-c3cccc(Cl)c3)n2)cc(OC)c1OC	-3.6	-4.4	1.6	1.4	12.8	-2.4	nt	nt
CCN(CC)C(=O)c1csc([C@@H]2O[C@H](CO)[C@H](O)[C@H](O)[C@H]2O)n1	nt	nt	nt	2.8	26.9	nt	nt	nt
C=CCOc1ccc(Br)cc1/C=C1/SC(=Nc2ccc(C(=O)O)cc2)NC1=O	nt	nt	nt	-18.7	-165.7	nt	nt	nt
CCOC(=O)c1c(C)nn(-c2ccc(NC(=O)CSCC(=O)O)cc2)c1C	2.4	-25.3	6.7	-0.1	12.7	-8.7	nt	nt
